ABCB1 block – inhibitors of human ABCB1 transporter, ABCG2 counter-screen. inhibition, % at 6.6 µM. P08183. 0.067% of 190,000 active. CCRF-Adr cells, JC-1 efflux, flow cytometry; in the data active = inhibition above about 40%;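 note: 0% = vehicle and 100% = reference inhibitor; higher value means more JC-1 retained so stronger ABCB1 efflux block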
RAM inhibit – yeast RAM network inhibition; S. cerevisiae dse1pr::URA3 reporter, 5-FOA growth OD615, 2 d; analog-sensitive cbk1-as2 kinase mutant strain; inhibition, % at 50 µM; 1.8% of 190,000 active;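 active = inhibition above a set limit, 3 SD over mean compound inhibition, cut at about 8.4% in these data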;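 note: 0% = DMSO-only wells with no growth and 100% = 10 µM 1-NA-PP1 full growth; inhibition rescues growth on 5-FOA so higher OD means more RAM inhibition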
Arbovirus inh – arbovirus infection inhibition. arbovirus infection cell-based antiviral screen. inhibition, % at 10 µM. 0.37% of 200,000 active. AID 1251; in the data active = inhibition above about 30%
ABCG2 inh – human ABCG2 inhibition, ABCB1 as counter-screen; Q9UNQ0; IgMXP3 cells, JC-1 efflux, flow cytometry; inhibition, % at 6.6 µM; 0.1% of 190,000 active; AID 1325;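 active = inhibition above 80%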;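 note: 0% = DMSO and 100% = nicardipine control wells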
Target sequence (Q9UNQ0 whole entry, looked up): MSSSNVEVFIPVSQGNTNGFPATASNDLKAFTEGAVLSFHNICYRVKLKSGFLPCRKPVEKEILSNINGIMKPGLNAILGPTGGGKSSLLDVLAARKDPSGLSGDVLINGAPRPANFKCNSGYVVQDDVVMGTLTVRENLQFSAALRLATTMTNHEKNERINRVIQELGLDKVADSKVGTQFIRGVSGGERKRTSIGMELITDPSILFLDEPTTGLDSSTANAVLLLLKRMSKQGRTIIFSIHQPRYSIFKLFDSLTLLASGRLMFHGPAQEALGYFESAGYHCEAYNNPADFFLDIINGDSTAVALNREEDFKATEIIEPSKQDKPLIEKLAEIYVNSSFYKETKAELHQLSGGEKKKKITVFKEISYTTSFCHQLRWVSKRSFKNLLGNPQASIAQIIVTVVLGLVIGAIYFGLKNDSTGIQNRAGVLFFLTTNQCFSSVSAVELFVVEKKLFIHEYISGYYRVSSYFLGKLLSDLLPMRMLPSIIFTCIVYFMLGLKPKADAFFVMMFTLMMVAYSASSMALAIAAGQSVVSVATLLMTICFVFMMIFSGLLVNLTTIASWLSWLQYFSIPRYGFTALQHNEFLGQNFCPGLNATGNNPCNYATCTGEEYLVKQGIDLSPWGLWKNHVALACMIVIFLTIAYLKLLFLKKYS
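System: two drug-resistant human cell lines, ABCG2 and ABCB1; controls: nicardipine high and DMSO low controls; times: 10 min exposure at 25 °C with rotation, no wash; detection: flow cytometry of retained JC-1 fluorescence; read-out basis: percent efflux inhibition, scaled nicardipine 100% to DMSO 0%; doses: one concentration, 6.6 µM final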
* marks the source's active call; other numbers are inactive results; ! = a repeat was not active. Sampled rows, rich in hits. Any-hit rate of the full collection: about 2.3%.

SMILES	ABCB1 block	RAM inhibit	Arbovirus inh	ABCG2 inh
COc1ccc(C(=O)Cn2nnc(-c3ccccc3F)n2)cc1	0	2	1	2
CC1(C)Cc2c(sc(/N=C/N3CCOCC3)c2C#N)C(C)(C)N1	0	0	0	14
CC1(C)Nc2ccccc2N(CC(=O)N2CCCCC2)C1=O	0	2	2	1
COc1cccc(CN=C2Nc3ccccc3CS2)c1	1	-1	30*	3
Cc1ccc(NC(=O)COc2ccc(Br)cc2CO)cc1	0	0	36*	49
O=C(O)c1cnc(-c2ccccc2)nc1Oc1ccc(Cl)cc1	0	3	3	1
COc1ccc(-c2csc(NC(=O)C3COc4ccccc4O3)n2)cc1OC (stereo not drawn)	3	10*	11	0
Cc1cc(C)c2nc(SC(C)C(=O)NCC(=O)Nc3ccc(F)c(F)c3F)cc(C)c2c1 (stereo not drawn)	1	4	-5	11
COCCNC(=S)N1CCc2cc(OC)c(OC)cc2C1COc1ccc(F)cc1 (stereo not drawn)	5	8.8*	-3	9
COc1cc(/C=C2\SC(=S)N(CCC(=O)Nc3ccccc3)C2=O)cc(OC)c1OC	0	5	-4	0
COCCCNC(=S)N1CCCN(c2nc3cc(C)c(C)cc3cc2C#N)CC1	1	4	13	5
Clc1ccc(CSc2cc3c(nn2)-c2ccccc2CC3)cc1	0	10*	11	6
O=C(Nc1cc(Cl)ccc1Cl)c1ccc(-c2ccccc2)cc1	0	8	6	1
CC(C)COc1ccc(C(=O)Nc2scc(-c3ccc(Cl)cc3Cl)c2C(N)=O)cc1	0	2	-4	0
Cc1cccc(OC(=O)c2cncc(Br)c2)c1	0	2	-1	25
CC(=O)c1ccc(NC(=S)NN2C(C)CCCC2C)cc1 (stereo not drawn)	1	3	-1	4
CC(=O)Nc1nonc1NC(=O)c1ccc(F)cc1	0	0	-4	12
CCOc1ccccc1-n1nnnc1SCc1nc2ccccc2s1	0	9.9*	-3	1
N/C(Cc1ccc([N+](=O)[O-])cc1)=N\OC(=O)COc1ccccc1Cl	1	4	-1	3
CCOCc1cnc(C)nc1NCC(=O)c1c(C)[nH]c2ccc(OC)cc12	1	2	5	2
Cc1cc(C(=O)COC(=O)c2ccc(Br)o2)c(C)n1Cc1ccco1	1	10*	7	16
COc1ccc(CN(C(=O)c2ccco2)c2ccccc2)cc1	1	1	-12	1
C[C@@H](C(=O)NCc1ccccc1)[C@@H]1C[C@@]1(C)[C@@H](NC(=O)OCc1ccccc1)c1ccccc1	2	7	-14	8
CCn1c(COc2ccc3c(c2)OCO3)nnc1SCC(=O)O	1	1	5	1
Nn1c(-c2cccs2)nc2sc3c(c2c1=O)CCCC3	0	9.0*	6	4
SMILES	ABCB1 block	RAM inhibit	Arbovirus inh	ABCG2 inh
Cc1ccc2nc(/C(C#N)=N/O)[nH]c2c1	0	2	3	3
COc1cc(S(=O)(=O)N(Cc2cccnc2)Cc2ccco2)ccc1-n1cnnn1	0	1	2	1
Cc1nn(C)cc1/C=N/NC(=O)C1(O)c2ccccc2-c2ccccc21	0	1	-5	4
CN(c1ccc(C(=O)NCCSC(C)(C)C)cc1)S(=O)(=O)c1ccccc1	3	1	2	32
COc1ccc(C2=NOC(C(=O)Nc3c(C)n(C)n(-c4ccccc4)c3=O)C2)cc1OC (stereo not drawn)	0	-1	13	1
C=CCOC(=O)C1=C(C)NC(=O)NC1C1CC=CCC1 (stereo not drawn)	0	1	1	1
CCCCC1(CC(=O)OCC)C(=O)N(c2ccccc2)N(c2ccccc2)C1=O	1	5	-13	-5
Cc1noc(C)c1COc1cccc(C(=O)OCCOc2ccc(F)cc2)c1	2	8.7*	-3	7
O=C(Nc1nc2ccccc2s1)c1ccc(N2CCCCC2)c([N+](=O)[O-])c1	-1	3	38*	-14
Cc1ccc2cc(C3CC(c4ccco4)=NN3S(=O)(=O)c3ccccc3)c(Cl)nc2c1 (stereo not drawn)	0	3	37*	-6
Cc1cccc(C(=O)c2cnc3ccccc3c2-c2ccccc2)c1	0	9.9*	-4	1
O=C(COC(=O)c1ccccn1)Nc1cccc(Cl)c1	0	1	-1	5
CN(C)S(=O)(=O)c1ccc(Cl)c(NC(=O)CSc2nc3c(cc2C#N)C(=O)CC(C)(C)C3)c1	2	9.1*	-8	4
O=c1oc(/C=C/c2ccccc2)nc2sc3c(c12)CCC3	-1	3	66*	0
O=S(=O)(NC1=NCCC1)c1ccc(F)cc1	0	4	4	1
C/C(CCc1oc2ccc(Br)cc2c1-c1ccc(C)o1)=N/O	2	11*	-1	15
Cc1ccc(NC(=O)C(C)c2cccc(C(=O)c3ccccc3)c2)cc1O (stereo not drawn)	0	8.8*	16	7
CCCC1=C/C(=C/c2ccc(-c3ccccc3OC)o2)C(=O)O1	0	8	11	-1
COC(=O)CN(C(=O)CSc1nnc(-c2cccc(OC)c2)o1)c1ccc(OC)cc1	0	11*	3	1
Cc1nn(Cc2ccccc2)c(C)c1C(=O)NCCN1C(=O)S/C(=C\c2ccccc2)C1=O	1	1	16	24
Oc1ccccc1N=Nc1nc(-c2ccccc2)c(-c2ccccc2)[nH]1	0	8.6*	-33	-1
Cc1ccc(-c2cc(C(=O)O)c3cc(Br)ccc3n2)o1	-1	1	12	-6
CCOC(=O)C1C(=O)NC(N2CCN(Cc3ccccc3)CC2)=NC1c1ccccc1 (stereo not drawn)	0	0	3	2
COCCCNC(=O)c1c(N)n(/N=C/c2cccnc2)c2nc3ccccc3nc12	4	11*	5	10
COc1ccc(-n2c(COc3ccc(C)cc3)nnc2SCc2ccc(C#N)cc2)cc1	2	9.6*	-6	4
COc1ccc(-c2nc(CCNS(=O)(=O)c3ccc4c(c3)OCCO4)cs2)cc1	1	3	-10	4
O=C(/C=C/c1ccccc1)Nc1scc(-c2ccccc2)c1C(=O)O	0	4	73*	-1
Oc1ccc(Nc2nc(NCC3CCCO3)c3ccccc3n2)cc1 (stereo not drawn)	1	1	41*	7
